According to ChEMBL document CHEMBL1153209, “Synthesis and biological activity of a potent and orally bioavailable SCD inhibitor (MF-438)” (Bioorg Med Chem Lett, 2010):

Tests used:
[1] = target: T1, Acyl-CoA desaturase 1 (Rattus norvegicus, UniProt P07308); test: Inhibition of SCD1 in rat liver microsomes; set-up: species or system Microsome
T1 sequence (P07308 whole entry): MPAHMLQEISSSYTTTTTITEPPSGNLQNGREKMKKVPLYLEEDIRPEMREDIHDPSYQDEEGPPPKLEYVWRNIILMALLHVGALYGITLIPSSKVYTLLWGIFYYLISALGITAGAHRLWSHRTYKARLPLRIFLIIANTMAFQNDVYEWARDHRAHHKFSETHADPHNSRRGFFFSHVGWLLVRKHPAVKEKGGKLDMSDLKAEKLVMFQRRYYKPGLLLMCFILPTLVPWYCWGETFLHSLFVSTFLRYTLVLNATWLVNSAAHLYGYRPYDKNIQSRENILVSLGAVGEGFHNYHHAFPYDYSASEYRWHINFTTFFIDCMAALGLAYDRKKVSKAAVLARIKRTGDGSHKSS

[2] = system: Mus musculus; test: Toxicity in diet-induced obese chronic po dosed mouse; conditions: in vivo
[3] = target: T2, Cytochrome P450 3A4 (Homo sapiens, UniProt P08684); test: Inhibition of CYP3A4 up to 30 uM; assay type: ADME
T2 sequence (P08684 whole entry): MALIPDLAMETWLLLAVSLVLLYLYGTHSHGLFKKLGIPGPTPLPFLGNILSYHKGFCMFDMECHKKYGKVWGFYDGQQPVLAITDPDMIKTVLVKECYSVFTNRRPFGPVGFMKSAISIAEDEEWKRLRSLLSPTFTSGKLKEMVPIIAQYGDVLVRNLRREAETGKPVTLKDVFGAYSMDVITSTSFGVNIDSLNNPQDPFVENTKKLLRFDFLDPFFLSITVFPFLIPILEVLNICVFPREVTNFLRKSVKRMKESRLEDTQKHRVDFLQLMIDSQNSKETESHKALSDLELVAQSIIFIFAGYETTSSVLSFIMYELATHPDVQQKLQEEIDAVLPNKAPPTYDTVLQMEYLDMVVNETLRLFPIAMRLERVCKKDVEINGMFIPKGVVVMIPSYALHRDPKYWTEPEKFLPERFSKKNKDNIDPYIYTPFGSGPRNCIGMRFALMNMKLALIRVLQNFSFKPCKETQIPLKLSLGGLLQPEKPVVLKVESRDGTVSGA

[4] = Half life in mouse; assay type: ADME, organism-based; conditions: in vivo
[5] = Oral bioavailability in rat; assay type: ADME, organism-based; conditions: in vivo
[6] = system: Mus musculus; test: Toxicity in DIO mouse assessed as partial eye closure at 5 mg/kg qd for 1 week; assay type: organism-based; set-up: dose 5 mg/kg; conditions: in vivo, 168 h
[7] = Oral bioavailability in mouse; assay type: ADME, organism-based; conditions: in vivo
[8] = Half life in rat; assay type: ADME, organism-based; conditions: in vivo
[9] = target: T3, Cytochrome P450 2D6 (Homo sapiens, UniProt P10635); test: Inhibition of CYP2D6 up to 30 uM; assay type: ADME
T3 sequence (P10635 whole entry): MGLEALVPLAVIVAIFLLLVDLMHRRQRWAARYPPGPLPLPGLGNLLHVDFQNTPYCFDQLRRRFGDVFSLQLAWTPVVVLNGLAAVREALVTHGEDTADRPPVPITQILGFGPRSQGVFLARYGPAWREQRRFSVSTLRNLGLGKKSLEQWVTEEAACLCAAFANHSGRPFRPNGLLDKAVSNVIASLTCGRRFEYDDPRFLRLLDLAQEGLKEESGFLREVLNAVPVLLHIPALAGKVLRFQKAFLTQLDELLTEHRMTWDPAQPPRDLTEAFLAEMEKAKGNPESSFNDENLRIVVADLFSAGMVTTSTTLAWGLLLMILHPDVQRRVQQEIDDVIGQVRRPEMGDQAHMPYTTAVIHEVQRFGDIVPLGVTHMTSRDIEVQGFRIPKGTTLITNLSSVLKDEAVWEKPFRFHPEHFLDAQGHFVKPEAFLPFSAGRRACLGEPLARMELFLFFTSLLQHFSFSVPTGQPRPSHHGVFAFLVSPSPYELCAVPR

[10] = system: Mus musculus; test: Toxicity in DIO mouse assessed as alopecia at 5 mg/kg qd for 1 week; assay type: organism-based; set-up: dose 5 mg/kg; conditions: in vivo, 168 h
[11] = system: Mus musculus; test: Inhibition of stearoyl-CoA […] in high-carbohydrate diet-fed mouse liver dosed orally assessed as conversion of [14C]stearic acid to [14C]oleic acid; assay type: functional; conditions: po
Method in brief: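 Mice on a high-carbohydrate diet given compound PO, then IV 14C-stearic acid tracer 1 h later; livers collected 2 h after tracer and lipids analysed.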

[12] = Bioavailability in rat at 10 mg/kg, po or 2 mg/kg, iv; assay type: ADME, organism-based; conditions: in vivo
Method in brief: (§1)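 Rats dosed 10 mg/kg PO and 2 mg/kg IV; plasma concentration sampled over time for parent and its acid metabolite; each time point is the average of two animals.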

[13] = Half life in rat at 10 mg/kg, po or 2 mg/kg, iv; assay type: ADME, organism-based; conditions: in vivo; method in brief: as §1
[14] = target: T3, Cytochrome P450 2D6; test: Inhibition of CYP2D6; assay type: ADME
[15] = target: T2, Cytochrome P450 3A4; test: Inhibition of CYP3A4; assay type: ADME
[16] = system: Rattus norvegicus; test: Stability in rat assessed as AUC of 6-(4-(2-(trifluoromethyl)phenoxy)piperidin-1-yl)pyridazine-3-carboxylic acid at 10 mg/kg, po; assay type: ADME, organism-based; set-up: dose 10 mg/kg, route oral; conditions: in vivo; method in brief: as §1
[17] = AUC in rat at 2 mg/kg, iv; assay type: ADME, organism-based; set-up: dose 2 mg/kg, route intravenous; conditions: plasma; method in brief: as §1
[18] = AUC in rat at 10 mg/kg, po; assay type: ADME, organism-based; set-up: dose 10 mg/kg, route oral; conditions: plasma; method in brief: as §1

IC50 [1]	SMILES	other results
162 nM	c1cc(OC2CCN(c3ccc(-n4ccnc4)nn3)CC2)c2cc[nH]c2c1	
322 nM	O=C(NCCC1CC1)c1ccc(N2CCN(C(=O)c3ccccc3C(F)(F)F)CC2)nn1	
710 nM	CC(C)(C)c1nnc(-c2ccc(N3CCC(Oc4ccccc4C(F)(F)F)CC3)nn2)s1	
6.1 nM	Oc1nnc(-c2ccc(N3CCC(Oc4ccccc4C(F)(F)F)CC3)nn2)s1	
8.8 nM	CC(C)c1nnc(-c2ccc(N3CCC(Oc4ccccc4C(F)(F)F)CC3)nn2)s1	
543 nM	COc1ccccc1OC1CCN(c2ccc(-n3ccnc3)nn2)CC1	
1890 nM	c1ccc(OC2CCN(c3ccc(-n4ccnc4)nn3)CC2)cc1	
3.9 nM	CC(C)c1nnc(-c2ccc(N3CCC(Oc4ccccc4C(F)(F)F)CC3)nn2)o1	
2.9 nM	OCc1nnc(-c2ccc(N3CCC(Oc4ccccc4C(F)(F)F)CC3)nn2)o1	
2.3 nM	Cc1nnc(-c2ccc(N3CCC(Oc4ccccc4C(F)(F)F)CC3)nn2)s1	Activity [2]: Toxic; inhibition (INH) [3]: Not Active; half-life [4]: 6.4 h; bioavailability [5]: 38%; Activity [6]: Toxic; bioavailability [7]: 73%; half-life [8]: 6 h; inhibition (INH) [9]: Not Active; Activity [10]: Toxic; ED50 [11]: 1 mg/kg
5 nM	Brc1ccccc1OC1CCN(c2ccc(-n3ccnc3)nn2)CC1	
251 nM	Cc1cccc(OC2CCN(c3ccc(-n4ccnc4)nn3)CC2)c1	
527 nM	Cc1ccc(OC2CCN(c3ccc(-n4ccnc4)nn3)CC2)cc1	
4 nM	FC(F)(F)c1ccccc1OC1CCN(c2ccc(-n3ccnc3)nn2)CC1	bioavailability [12]: 53%; half-life [13]: 1.2 h; IC50 [14]: 300 nM; IC50 [15]: 400 nM
19 nM	FC(F)(F)c1cccc(OC2CCN(c3ccc(-n4ccnc4)nn3)CC2)c1	
371 nM	FC(F)(F)c1ccc(OC2CCN(c3ccc(-n4ccnc4)nn3)CC2)cc1	
22 nM	FC(F)(F)c1ccccc1OC1CCN(c2ccc(-c3nnco3)nn2)CC1	

IC50 [1]	SMILES	other results
14 nM	O=C(NCCC1CC1)c1ccc(N2CCC(Oc3ccccc3C(F)(F)F)CC2)nn1	
10 nM	c1cc2c(c(OC3CCN(c4ccc(-n5ccnc5)nn4)CC3)c1)CCC2	
16 nM	NC(=O)c1ccc(N2CCC(Oc3ccccc3C(F)(F)F)CC2)nn1	AUC [16]: 179 µM·h; bioavailability [12]: 10%; half-life [13]: 0.54 h; AUC [17]: 1.9 µM·h; AUC [18]: 0.9 µM·h
10000 nM	O=C(O)c1ccc(N2CCC(Oc3ccccc3C(F)(F)F)CC2)nn1	
15 nM	CC(C)Cc1nnc(-c2ccc(N3CCC(Oc4ccccc4C(F)(F)F)CC3)nn2)o1	
34 nM	CC(=O)c1ccccc1OC1CCN(c2ccc(-n3ccnc3)nn2)CC1	
62 nM	c1cn(-c2ccc(N3CCC(Oc4ccc5c(c4)CCC5)CC3)nn2)cn1	
980 nM	CC(C)(C)c1nnc(-c2ccc(N3CCC(Oc4ccccc4C(F)(F)F)CC3)nn2)o1	
37 nM	CC(C)Cc1nnc(-c2ccc(N3CCC(Oc4ccccc4C(F)(F)F)CC3)nn2)s1	
6 nM	Cc1nnc(-c2ccc(N3CCC(Oc4ccccc4C(F)(F)F)CC3)nn2)o1	
23 nM	Brc1cccc(OC2CCN(c3ccc(-n4ccnc4)nn3)CC2)c1	
38 nM	CCc1cccc(OC2CCN(c3ccc(-n4ccnc4)nn3)CC2)c1	
236 nM	N#Cc1ccccc1OC1CCN(c2ccc(-n3ccnc3)nn2)CC1	
39 nM	Cc1ccccc1OC1CCN(c2ccc(-n3ccnc3)nn2)CC1	
4 nM	CCc1ccccc1OC1CCN(c2ccc(-n3ccnc3)nn2)CC1	
3.2 nM	OCc1nnc(-c2ccc(N3CCC(Oc4ccccc4C(F)(F)F)CC3)nn2)s1	
